CHO parental Ca = ATP-evoked calcium signal inhibitors, parental CHO, primary screen, counter-screen for OX1R antagonist project, cell-based, fluorescence, Fluo-8 calcium dye | inhibition, % at 5.6 µM | AID 463079, 2010 | parental CHO-K1, ATP-induced calcium, Fluo-8 fluorescence | hit rate 0.63% among 330,000;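 active = inhibition above that plate's mean sample inhibition plus 3 SD, cut at about 26% in these data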;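 note: 0% = ATP-challenged DMSO wells and 100% = DMSO wells without ATP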
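Test system: untransfected parental CHO cell line; also added: ATP stimulus; dosing: 5.6 µM, single dose; signal: calcium-sensitive Fluo-8 fluorescence; measure: percent inhibition of ATP-evoked calcium rise, normalized to controls; benchmarks: low control ATP plus DMSO, high control DMSO only; replication: one well per compound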
TAAR1 antagonist = human TAAR1 antagonists, primary screen, Fluo-8 calcium fluorescence, CHO RD-HGA16 cells. hit rate 1.5% among 360,000. antagonist. Trace amine-associated receptor 1 (Homo sapiens), Q96RJ0. inhibition, % at 3 µM;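 active = inhibition above a per-plate cutoff, the mean inhibition of test compounds on that plate plus 3 SD, cut at about 49% in these data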;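 note: 0% = DMSO plus EC80 beta-PEA response and 100% = DMSO alone without agonist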
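Test system – hTAAR1-expressing CHO RD-HGA16 cells, Gα16-coupled · Reagent – β-PEA at EC80 concentration, post-compound challenge · Compound dosing – 3 µM, single point · Timing – 140 s kinetic read after compound, 140 s after agonist · Detection – Fluo-8 intracellular calcium dye fluorescence, real-time kinetic reads · Control set – DMSO and EC80 PEA controls · Repeats – n of 1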
OX1R antag-1 = OX1R (HCRTR1) antagonists, primary screen, fluorescence, CHO/OX1R cells, Fluo-8 calcium, orexin A. hit rate 0.43% among 330,000. Orexin/Hypocretin receptor type 1 (Homo sapiens), O43613. inhibition, % at 5 µM. Fluo-8 calcium fluorescence. AID 434989, 2010;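 active = inhibition above its plate's threshold, mean inhibition of all tested compounds on the plate plus 3 SD, cut at about 37% in these data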;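 note: 0% = orexin A challenge wells and 100% = SB-334867-A antagonist wells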
Target sequence (O43613 whole entry, looked up): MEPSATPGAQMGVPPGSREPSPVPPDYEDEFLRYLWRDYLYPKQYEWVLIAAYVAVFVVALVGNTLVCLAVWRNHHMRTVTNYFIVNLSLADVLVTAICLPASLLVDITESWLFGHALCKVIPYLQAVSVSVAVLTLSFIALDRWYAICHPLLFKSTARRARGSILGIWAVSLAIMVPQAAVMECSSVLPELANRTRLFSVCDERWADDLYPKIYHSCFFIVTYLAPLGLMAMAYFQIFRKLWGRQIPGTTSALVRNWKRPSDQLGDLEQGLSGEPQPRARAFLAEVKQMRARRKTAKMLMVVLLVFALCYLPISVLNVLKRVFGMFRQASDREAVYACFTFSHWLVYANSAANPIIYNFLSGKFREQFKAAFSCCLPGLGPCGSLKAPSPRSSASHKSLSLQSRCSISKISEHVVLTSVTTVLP
GPR7 antag = GPR7 receptor antagonists, primary screen, cell-based, fluorescence, single concentration; Neuropeptides B/W receptor type 1 (Homo sapiens), P48145; GPR7-expressing cells, fluorescence antagonist assay; inhibition, % at 4.4 µM; hit rate 1.1% among 290,000; AID 1861, 2009; in the data active = inhibition above about 16%, passing the limit was not always enough;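 note: cells stimulated with the agonist NPW; 0% = agonist with vehicle and 100% = vehicle without agonist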
OX1R antag-2 = antagonists of human orexin 1 receptor (OX1R) | OX1R-expressing cells, FRET antagonist read-out | inhibition, % at 6.6 µM | hit rate 1.8% among 330,000 | AID 485270, 2010; in the data active = inhibition mostly above about 38%, no sharp cut-off; inactive = mostly below about 40%;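 note: 0% = agonist challenge alone and 100% = reference antagonist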
TAAR1 ag = human TAAR1 agonists, primary screen, Fluo-8 calcium fluorescence, CHO RD-HGA16 cells; AID 624467, 2012; vehicle wells 0%, saturating PEA agonist 100%; hit rate 0.99% among 360,000; activation, % at 3 µM; Trace amine-associated receptor 1 (Homo sapiens), Q96RJ0;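 active = activation above the mean activation of all test compounds in the run plus 3 SD, cut at about 38% in these data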
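Test system: RD-HGA16 (CHO) cells co-expressing Gα16 and hTAAR1 / Benchmarks: DMSO vehicle as 0%, PEA at EC100 as 100% / Repeats: no replicates (n 1) / Measure: % activation from peak over basal fluorescence ratio, DMSO-to-PEA scaled / Timing: 17-24 h plating, Fluo-8 75 min 37 °C, 30 min RT / Technique: kinetic Fluo-8 calcium fluorescence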
GPR7 antag conf = GPR7 receptor antagonists, confirmation, cell-based, fluorescence, single concentration | inhibition, % at 4.4 µM | hit rate 52% among 2,400 | GPR7-expressing cells, calcium fluorescence antagonist mode | shares compounds with GPR7 antag | AID 1952, 2009; in the data active = inhibition above about 24%;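 note: stimulated with the GPR7 agonist NPW; 0% = agonist plus vehicle and 100% = vehicle alone without agonist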
MCHR1 antagonist = MCHR1 antagonists in cells, counter-screen for GPR7 antagonist project, cell-based, fluorescence, human; inhibition, % at 4.4 µM; AID 2148, 2009; MCHR1-expressing cells, fluorescence antagonist assay; shares compounds with GPR7 antag; hit rate 62% among 2,400; in the data active = inhibition above about 22%;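 note: 0% = vehicle with agonist and 100% = vehicle without agonist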
* = called active by the depositor; . = no result given. Only some compounds are listed: those with a hit (about 4.6% of all), similar ones and a draw of the others.

SMILES | CHO parental Ca | TAAR1 antagonist | OX1R antag-1 | GPR7 antag | OX1R antag-2 | TAAR1 ag | GPR7 antag conf | MCHR1 antagonist
CCn1cc(C(=O)N2CCN(c3ccc(OC)cc3)CC2)c2cc(OC)c(OC)cc2c1=O | -25 | -19 | -6 | 39* | 8 | 7 | -14 | -8
O=C(NCc1ccncc1)Nc1ccc(F)cc1 | 2 | -7 | -5 | 31* | 12 | 11 | -7 | -10
CCOc1ccc(NC(=S)N2CCC(NC(=O)C3CCCCC3)CC2)cc1 | 3 | -24 | -6 | 28* | 14 | 11 | -8 | 3
Cc1ccccc1OCCNc1cc(N2CCNCC2)ccc1[N+](=O)[O-] | 19 | . | -3 | 30* | 20 | . | 47* | 66*
O=C1OC(Cc2ccccc2)(c2ccccc2)c2ccccc21 (centres undefined) | . | -23 | . | . | . | 0 | . | .
O=C(COc1ccc(Cl)cc1)Nc1ccc(Cc2ccncc2)cc1 | 14 | 5 | -2 | 28* | 29 | 2 | 32* | 49*
O=C(CSCc1ccccc1)Nc1ccc2c(c1)C(=O)NC2=O | 2 | 10 | -7 | 24* | 26 | 5 | 35* | 34*
COc1ccc(C(=O)N/C(=C\c2cn(S(=O)(=O)N(C)C)c3ccccc23)C(=O)NCCN2CCOCC2)cc1 | -19 | -17 | -29 | -6 | 5 | 0 | . | .
O=C(Nc1cccc2ccccc12)c1ccc([N+](=O)[O-])cc1 | -4 | -7 | -6 | 42* | 36 | 6 | 6 | 18
CC(=O)O[C@H]1C=C[C@@H](C#Cc2ccc(C(C)(C)C)cc2)O[C@@H]1COC(=O)Nc1ccccc1 | . | -2 | . | . | . | 0 | . | .
Cc1cccc(NC(=O)C2C3C=CC4(O3)C2C(=O)N(CCCN2CCCC2)C4C(=O)NC2CCCC(C)C2C)c1 (centres undefined) | -20 | 13 | -33 | 1 | 10 | -5 | . | .
CN(C)CCCN(C(=O)c1ccc2c(c1)OCCO2)c1nc2ccc(Cl)cc2s1 | 12 | 34 | 6 | 51* | 11 | 15 | 61* | 46*
O=C1NC[C@H](Cc2ccccc2)N(C[C@@H]2CCCN2C[C@H](Cc2ccc(O)cc2)N2C[C@H](Cc3ccccc3)N(CC3CCCCCC3)C(=O)C2=O)C1=O | . | 8 | . | . | . | 1 | . | .
O=C(Nc1ccc(F)c(Cl)c1)c1ccc2sc([C@@H]3O[C@H](CO)[C@H](O)[C@H](O)[C@H]3O)nc2c1 | . | -17 | . | . | . | 1 | . | .
COc1ccc(-c2nc3c4ccccc4ccn3c2Cc2ccccc2)cc1OC | . | 7 | . | . | . | 3 | . | .
CCCCCCn1c2c(c(=N)c3c1CCC3)CCC2 | 5 | 3 | -9 | 37* | 11 | 14 | 42* | 46*
CN1c2ccccc2C(O)=C(C(=S)Nc2ccccc2)S1(=O)=O | -4 | -23 | -13 | -3 | 13 | 1 | . | .
COc1ccc(NC(=O)C(c2ccc(C#N)cc2)n2c(=O)c(-c3cc4ccccc4[nH]3)nc3ccccc32)cc1 (centres undefined) | . | -13 | . | . | . | 2 | . | .
Cc1ccc(-c2csc3ncnc(N4CCN(C(=O)c5ccccc5)CC4)c23)cc1 | -36 | 50* | -22 | 29* | 26 | 12 | 36* | 53*
COC(=O)C1=C(C)N(Cc2ccccc2C(F)(F)F)C(=NCc2ccccc2C(F)(F)F)NC1c1ccc(Cl)cc1 (centres undefined) | . | -25 | . | . | . | 1 | . | .

Assay outcomes deposited in PubChem BioAssay by The Scripps Research Institute Molecular Screening Center.
